Hits are enriched below; roughly 3.7% of the tested compounds scored in any of these assays.
KCNK9 inh: KCNK9 potassium channel inhibitors, primary screen, HEK293 cells, thallium flux; Potassium channel subfamily K member 9 (Homo sapiens), Q9NPC2; FluxOR thallium flux fluorescence; stronger effect = lower value; B-score at 10 µM; 1.2% of 310,000 active; AID 488922, 2010;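 active means ratio B-score over 3 SD below the library mean, with starting fluorescence within 5 SD of its mean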;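 further: negative B-score means less thallium flux so channel inhibition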
hERG rescue: hERG rescue from dofetilide block, primary screen, cell-based, CHO-hERG, FluxOR thallium flux, dofetilide IC70. activation (rescue from dofetilide block), less the hit threshold, % at 10 µM. 0.51% of 310,000 active. Voltage-gated inwardly rectifying potassium channel KCNH2 (Homo sapiens), Q12809. dofetilide IC70 present;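 active means activation above the mean of controls blocked by dofetilide plus 5 SD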;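 further: thallium influx through hERG after potassium depolarization seen as dye fluorescence rise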
KCNQ1 act: potentiators or activators of KCNQ1 channel, primary screen, cell-based, thallium flux, high-throughput. Potassium voltage-gated channel subfamily KQT member 1 (Homo sapiens), P51787. CHO-K1 KCNQ1, thallium flux FluxOR fluorescence; stronger effect = higher value. B-score at 10 µM. 0.35% of 310,000 active. AID 2648, 2010;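 active means fluorescence ratio B-score, a plate-corrected score, at least three library SD, with initial intensity B-score within 5 SD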
Target sequence (P51787 whole entry, looked up): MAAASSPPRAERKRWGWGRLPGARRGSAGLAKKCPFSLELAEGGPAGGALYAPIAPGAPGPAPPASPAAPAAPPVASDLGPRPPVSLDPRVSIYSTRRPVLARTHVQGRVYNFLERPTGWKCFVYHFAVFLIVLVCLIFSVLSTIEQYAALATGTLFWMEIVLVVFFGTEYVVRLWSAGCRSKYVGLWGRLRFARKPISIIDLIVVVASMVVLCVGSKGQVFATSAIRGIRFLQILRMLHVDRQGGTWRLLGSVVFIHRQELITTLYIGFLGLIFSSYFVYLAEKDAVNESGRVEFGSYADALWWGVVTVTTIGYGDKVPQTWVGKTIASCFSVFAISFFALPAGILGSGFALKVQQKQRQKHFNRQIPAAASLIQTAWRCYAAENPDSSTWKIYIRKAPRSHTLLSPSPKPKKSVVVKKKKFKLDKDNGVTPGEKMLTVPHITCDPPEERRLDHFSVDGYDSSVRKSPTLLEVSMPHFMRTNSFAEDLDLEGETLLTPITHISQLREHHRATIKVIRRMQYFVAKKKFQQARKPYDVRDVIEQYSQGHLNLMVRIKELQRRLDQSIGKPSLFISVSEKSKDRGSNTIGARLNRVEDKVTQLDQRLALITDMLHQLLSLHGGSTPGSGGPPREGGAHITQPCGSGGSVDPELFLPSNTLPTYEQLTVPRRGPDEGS
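Assay system: CHO-K1 cells stably expressing KCNQ1. Medium: assay buffer for compound exposure, DMSO matched across wells. Timing: 37 °C overnight plating, 90-min dark dye load, 20-min compound pretreatment. Signal: kinetic FluxOR fluorescence, 10 s baseline plus 110 s post-stimulus.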
KCNQ1 inh: inhibitors of human KCNQ1 channel, primary screen, cell-based, thallium flux, high-throughput; Potassium voltage-gated channel subfamily KQT member 1 (Homo sapiens), P51787; 1.3% of 310,000 active; CHO-K1 KCNQ1, FluxOR thallium flux fluorescence; stronger effect = higher value; B-score at 10 µM; AID 2642, 2010;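 active means compounds whose thallium flux B-score, printed positive for inhibition, exceeds three library SD while starting fluorescence stays within three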;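 further: channel opened by potassium depolarization with thallium stimulus after 20 min compound exposure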
KCNK3 block: human KCNK3 channel inhibitors, primary screen, CHO cells, FluxOR thallium flux, B-score. Potassium channel subfamily K member 3 (Homo sapiens), O14649. FluxOR fluorescence; stronger effect = lower value. B-score at 10 µM. 0.84% of 340,000 active. AID 602410, 2012;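 active means B-score under library mean minus 4 SD, starting fluorescence ratio at most library mean plus 5 SD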;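 further: more negative B-score means stronger inhibition of thallium flux through KCNK3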
Kir21 block: inhibitors of mouse Kir2.1 inward-rectifier potassium channel; Inward rectifier potassium channel 2 (Mus musculus), P35561; AID 1672, 2009; B-score at 10 µM; HEK293-Kir2.1, FluxOR thallium flux fluorescence; stronger effect = lower value; 0.85% of 310,000 active;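 active means fluorescence ratio B-score at or below minus 3 SD of library scores, with starting-brightness B-score within 2 SD, cut at about -4.2 in these data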;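 further: channel flux triggered by added potassium and thallium sulfate stimulus; B-score of peak minus minimum fluorescence over baseline after thallium stimulus; more negative B-score means stronger Kir2.1 block with less thallium influx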
* marks the source's active call; other numbers are inactive results; i = inactive; . = no result given.

SMILES | KCNK9 inh | hERG rescue | KCNQ1 act | KCNQ1 inh | KCNK3 block | Kir21 block
O=C(Nc1cc(S(=O)(=O)N2CCOCC2)ccc1Cl)c1ccncc1 | . | . | . | . | i | .
COc1ccc(CNC(=O)c2ccc(N3CCC4(CC3)CC(c3ccc(Cl)cc3)=NO4)c(NC(=O)Cc3ccc(F)cc3)c2)cc1 | . | . | . | . | i | .
COc1ccc(/C=N/NC(=O)c2ccn[nH]2)cc1COc1ccc([N+](=O)[O-])c(C)c1 | i | -8 | i | 6* | i | -1.3
CCOC(=O)N1CCN(S(=O)(=O)c2ccc3c(c2)NC(=O)CO3)CC1 | . | . | . | . | i | .
COc1ccc(NC(=O)COc2ccccc2)c(OC)c1 | i | -8 | i | i | i | 0.18
CCOC(=O)c1c(NC(=S)Nc2ccc(OC)cc2)sc2c1CCC2 | i | -17 | i | i | i | 0.67
COc1ccccc1NC(C)C(=O)N/N=C/c1ccccc1OCc1cccc(Br)c1 (stereo not given) | -7.3* | -6 | i | i | i | 0.24
CCN(CC)C(=O)[C@H]1C[C@H](CC(=O)NCCc2ccccn2)C(=O)N2CCc3c([nH]c4cc(CCC(=O)N(C)C)ccc34)[C@]12C | . | . | . | . | i | .
CCCN1C=CC(=CC=C(C#N)C#N)C=C1 | i | -14 | i | 8* | i | -5.8
Nc1ccccc1C(=O)NC(=O)Nc1ccc(Oc2ncc(Br)cn2)c(Cl)c1 | . | . | . | . | i | .
NC(=O)COc1ccc(NC(=O)CC23CC4CC(CC(C4)C2)C3)cc1 | i | -3 | i | i | i | -1.4
Cc1nnc(SCc2nnc(-c3ccccc3Br)o2)s1 | i | -8 | i | i | i | -1.9
Cc1ccccc1NC(=O)c1cc2ccccc2o1 | i | -10 | i | i | i | -1.9
CCOC(=O)c1sc2ncnc(NCc3ccco3)c2c1C | i | 16* | 37* | i | i | -1.2
CCCC(=O)NC(Nc1ccccc1F)C(Cl)(Cl)Cl (stereo not given) | i | -10 | i | i | . | -8.1*
Cn1c(-c2sccc2OCc2ccc(Cl)cc2Cl)n[nH]c1=S | i | -11 | i | i | i | -5.5*
CCOc1cc(N2CCOCC2)c(OCC)cc1NC(=O)CN1C(=O)NC(CC)(c2ccc(F)cc2)C1=O (stereo not given) | . | . | . | . | i | .
S=C(NCC1CCCO1)N1CCN(Cc2ccccc2)CC1 (stereo not given) | i | -16 | i | i | i | 0.4
CCN1C(=N)N(c2ccccc2)C(=O)C(CC)(CC)C1=O | . | . | . | . | i | .
O=C(Cc1ccc(Br)cc1)Nc1ccccc1Sc1ccccc1 | i | 3 | i | i | i | 0.36
COc1cccc(OCC(=O)NNC(=O)C(=O)Nc2ccc(OC)cc2OC)c1 | i | 23* | 11* | i | i | 0.56
COc1ccc(OC)c(NC(=O)C(=O)NNC(=O)C23CC4CC(CC(C4)C2)C3)c1 | i | 65* | 10* | i | i | 0.01
C#CCN1[C@@H]2CCN(C2)c2cc(Br)ccc2S1(=O)=O | . | . | . | . | i | .
CCOc1ccc(C2OCCC(C)O2)cc1OC (stereo not given) | . | . | . | . | i | .
O=C1NC2(CCCCCC2)C(=O)N1Cc1ccccc1Br | i | -4 | i | i | i | 0.65
SMILES | KCNK9 inh | hERG rescue | KCNQ1 act | KCNQ1 inh | KCNK3 block | Kir21 block
Cc1nc(C)c(-c2ccc(SCc3ccccc3C)nn2)s1 | -7.9* | -6 | i | i | i | -1.4
CCOC(=O)C1CCN(S(=O)(=O)c2cccc3nonc23)CC1 | i | 14* | i | i | i | 1.2
Cc1ccc(N(CC2CO2)S(=O)(=O)c2ccc([N+](=O)[O-])cc2)cc1 (stereo not given) | i | -1 | i | i | i | -4.3*
CCCCOc1ccc(-c2nc(/C=N/c3nccs3)c(O)o2)cc1 | i | 1 | i | i | i | 0.66
CCC(=O)OCc1c(C(F)(F)F)nn(C)c1Sc1ccc(Cl)cc1 | i | -19 | i | i | i | -4.9*
O=C(O)/C=C/c1cn(-c2ccccc2)nc1-c1ccc(-c2ccc([N+](=O)[O-])cc2)o1 | i | 11* | i | i | i | 0.03
O=C(Nc1ccccc1Sc1ccccc1)c1ccccc1 | -7.7* | -9 | i | i | i | 1.1
CCOC(=O)CSc1cc(C(F)(F)F)nc(-c2ccccn2)n1 | i | -7 | i | i | i | 2.3
COc1cc(S(=O)(=O)NCC2COCCO2)ccc1-n1cnnn1 (stereo not given) | i | 5.8* | i | i | i | -0.01
O=C(Oc1ccc(=O)n(-c2ccccc2)n1)c1ccccc1 | i | -7 | i | i | i | -7.4*
CCOC(=O)N1CCN(S(=O)(=O)c2ccc3c(c2)OCC(=O)N3)CC1 | i | 10* | i | i | i | 0.79
CC1CCN(C(=S)NC(=O)c2ccccc2)CC1 | i | -6 | i | i | i | 0.29
CC(=O)NNC(=S)NC(=O)c1cccc([N+](=O)[O-])c1 | i | -6 | i | i | i | 0.48
CN(C)c1cccc(C(=O)N2CCCC(CCC(=O)NCc3ccccc3F)C2)c1 (stereo not given) | i | -5 | i | i | i | 0.38
O=C1NC(c2cccc(Cl)c2)Oc2ccccc21 (stereo not given) | i | 6.3* | i | i | i | 0.55
CCC(C)NC(=O)c1cccc(OCc2c(C)noc2C)c1 (stereo not given) | i | -10 | i | i | i | -0.91
CN(CC(=O)Nc1ccccc1Cl)CC(=O)Nc1c(F)cccc1F | i | 5.2* | i | i | i | -0.02
Cc1ccc(C)c2[nH]c(=O)c(CN(Cc3ccc4c(c3)OCO4)Cc3nnnn3Cc3ccco3)cc12 | -7.1* | -11 | i | i | -9.4* | 1.9
FC(F)Sc1nc(-c2ccccc2)c(-c2ccccc2)n1C(F)F | i | -8 | i | 9* | i | -1.2
C=CCOc1ccccc1CN1CCCC(CCC(=O)N(C)CCc2ccccn2)C1 (stereo not given) | i | -2 | i | i | i | 0.05
CCOc1cccc(C(=O)Nc2cccc(-c3nnc(-c4ccc(C)cc4)o3)c2)c1 | i | -10 | i | i | i | 0.46
